Assay results taken from PMC6944734 (Alzheimer's & Dementia : Translational Research & Clinical …, 2019).

System: primary mouse neuronal cultures
Experiment: Synaptic recordings
Type: cell-based
Details: compared with the control
In short: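 Primary neurons from E18 mouse embryos plated at 10 K per well on coverslips. At DIV 11–13, sister coverslips from the same pups were treated 24 or 72 h before recording with DMSO (n = 4), γ-secretase inhibitor DAPT (n = 5) or test compound (n = 4), and all recorded the same day. Spontaneous miniature events analysed for frequency, interevent interval, amplitude and decay. Access resistance 2–14 MΩ.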

With `C[C@H](NC(=O)Cc1cc(F)cc(F)c1)C(=O)N[C@H](C(=O)OC(C)(C)C)c1ccccc1` [difluorphenacetyl-alanyl phenylglycine t-butyl ester] the “Single quantum (amplitudes below 20 pA) and multiquantal (~35–45 pA) releases” value was “significantly more”.
